The text below walks through data of ChEMBL document CHEMBL1221339, “Modulation of the inhibitor properties of dipeptidyl (acyloxy)methyl ketones toward the CaaX proteases” (Bioorg Med Chem, 2010).

The source made the active and inactive calls. The rule behind the calls is not given here.

The target in the first assay is T1, CAAX prenyl protease 2 (Saccharomyces cerevisiae S288c) (UniProt Q03530).
T1 sequence (whole entry): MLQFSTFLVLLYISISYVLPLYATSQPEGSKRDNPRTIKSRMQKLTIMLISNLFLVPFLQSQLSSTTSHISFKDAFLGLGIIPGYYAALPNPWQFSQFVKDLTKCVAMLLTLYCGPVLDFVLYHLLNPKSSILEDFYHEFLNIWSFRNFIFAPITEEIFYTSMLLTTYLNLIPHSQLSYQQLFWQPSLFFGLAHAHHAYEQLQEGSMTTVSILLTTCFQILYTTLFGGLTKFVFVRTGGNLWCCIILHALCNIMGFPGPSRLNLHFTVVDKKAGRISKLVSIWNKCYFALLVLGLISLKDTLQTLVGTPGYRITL
As to the kind of experiment: Inhibition of Saccharomyces cerevisiae SM3614 Ras converting enzyme 1 at 100 uM after 60 mins by fluorescence based proteolysis assay. The method, boiled down: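 Membranes enriched for yeast Rce1p (plasmid pWS479 in SM3614, ste24Δ rce1Δ), 0.25 mg/mL final in 100 mM HEPES pH 7.5, 5 mM MgCl2. Pretreated 15 min at 30 °C with 100 µM compound, then 20 µM quenched ABz-KSKTKC(farnesyl)QLIM added. Fluorescence 320/420 nm read every 30–60 s for 60 min at 30 °C. Initial velocities give % activity vs DMSO. At least 4 replicates.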
With `NCCCC[C@H](NC(=O)[C@H](Cc1ccccc1)NC(=O)OCc1ccccc1)C(=O)O`, the outcome was inactive.

Consider `C[C@H](NC(=O)[C@H](Cc1ccccc1)NC(=O)OCc1ccccc1)C(=O)COC(=O)c1c(C(F)(F)F)cccc1C(F)(F)F`, for which the result was Active.

As for `COc1ccc(C(=O)OCC(=O)[C@H](CCCNC(=N)N)NC(=O)[C@H](Cc2ccccc2)NC(=O)OCc2ccccc2)cc1`, the result was Active.

Take `CC(=O)NC(Cc1ccc(O)cc1)C(=O)N[C@@H](Cc1ccccc1)C(=O)NCC(=O)COC(=O)c1c(C)cccc1C` (single isomer, unassigned): the result was inactive.

On to `CC(C)(C)OC(=O)NCCCC[C@H](NC(=O)[C@H](Cc1ccccc1)NC(=O)OCc1ccccc1)C(=O)O`, for which the result was inactive.

On to `N=C(N)NCCC[C@H](NC(=O)[C@H](Cc1ccccc1)NC(=O)OCc1ccccc1)C(=O)COC(=O)c1c(C(F)(F)F)cccc1C(F)(F)F`, for which the outcome was Active.

`COc1ccc(C(=O)OCC(=O)[C@H](C)NC(=O)[C@H](Cc2ccccc2)NC(=O)OCc2ccccc2)cc1`: the result was Active.

On to `Cc1ccc(C(=O)OCC(=O)[C@H](C)NC(=O)[C@H](Cc2ccccc2)NC(=O)OCc2ccccc2)cc1`, for which the result was Active.

On to `Cc1cccc(C)c1C(=O)OCC(=O)[C@H](C)NC(=O)[C@H](Cc1ccccc1)NC(=O)OCc1ccccc1`, for which the result was Active.

For the molecule `Cc1cc(C)c(C(=O)OCC(=O)[C@H](CCCNC(=N)N)NC(=O)[C@H](Cc2ccccc2)NC(=O)OCc2ccccc2)c(C)c1`, the result was Active.

With `CC(=O)N[C@@H](Cc1ccc(O)cc1)C(=O)N[C@@H](Cc1ccccc1)C(=O)N[C@@H](CCCNC(=N)N)C(=O)COC(=O)c1c(C)cccc1C`, the outcome was inactive.

Turning to `N=C(N)NCCC[C@H](NC(=O)[C@H](Cc1ccccc1)NC(=O)OCc1ccccc1)C(=O)COC(=O)c1ccc([N+](=O)[O-])cc1`, the outcome was Active.

As to `Cc1ccc(C(=O)OCC(=O)[C@H](CCCNC(=N)N)NC(=O)[C@H](Cc2ccccc2)NC(=O)OCc2ccccc2)cc1`, the outcome was Active.

With `C[C@H](NC(=O)[C@H](Cc1ccccc1)NC(=O)OCc1ccccc1)C(=O)COC(=O)c1ccccc1`, the result was Active.

For the molecule `Cc1cc(C)c(C(=O)OCC(=O)[C@H](C)NC(=O)[C@H](Cc2ccccc2)NC(=O)OCc2ccccc2)c(C)c1`, the outcome was Active.

With `N=C(N)NCCC[C@H](NC(=O)[C@H](Cc1ccccc1)NC(=O)OCc1ccccc1)C(=O)COC(=O)c1ccccc1`, the outcome was Active.

Regarding `Cc1cccc(C)c1C(=O)OCC(=O)[C@H](CCCNC(=N)N)NC(=O)[C@H](Cc1ccccc1)NC(=O)OCc1ccccc1`, the outcome was Active.

Take `CC(C)(C)OC(=O)NCCCC[C@H](NC(=O)[C@H](Cc1ccccc1)NC(=O)OCc1ccccc1)C(=O)CBr`: the result was inactive.

As for `C[C@H](NC(=O)[C@H](Cc1ccccc1)NC(=O)OCc1ccccc1)C(=O)COC(=O)c1ccc([N+](=O)[O-])cc1`, the result was Active.

For a further assay, the system named is Saccharomyces cerevisiae. Nature of the assay: Inhibition of Saccharomyces cerevisiae SM3614 Ras converting enzyme 1 Ste24 mutant at 100 uM after 60 mins by fluorescence based proteolysis assay. An outline of the steps:
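Membranes enriched for yeast Ste24p (plasmid pSM1282 in SM3614, ste24Δ rce1Δ), 0.25 mg/mL final in 100 mM HEPES pH 7.5, 5 mM MgCl2. Pretreated 15 min at 30 °C with 100 µM compound, then 20 µM ABz-KSKTKC(farnesyl)VIQL added. Fluorescence 320/420 nm read every 30–60 s for 60 min at 30 °C. Initial velocities give % activity vs DMSO. At least 4 replicates.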
Regarding `NCCCC[C@H](NC(=O)[C@H](Cc1ccccc1)NC(=O)OCc1ccccc1)C(=O)O`, the outcome was inactive.

For `C[C@H](NC(=O)[C@H](Cc1ccccc1)NC(=O)OCc1ccccc1)C(=O)COC(=O)c1c(C(F)(F)F)cccc1C(F)(F)F`, the outcome was Active.

Turning to `COc1ccc(C(=O)OCC(=O)[C@H](CCCNC(=N)N)NC(=O)[C@H](Cc2ccccc2)NC(=O)OCc2ccccc2)cc1`, the result was Active.

As for `CC(=O)NC(Cc1ccc(O)cc1)C(=O)N[C@@H](Cc1ccccc1)C(=O)NCC(=O)COC(=O)c1c(C)cccc1C` (single isomer, unassigned), the outcome was inactive.

`CC(C)(C)OC(=O)NCCCC[C@H](NC(=O)[C@H](Cc1ccccc1)NC(=O)OCc1ccccc1)C(=O)O`: the outcome was inactive.

As for `N=C(N)NCCC[C@H](NC(=O)[C@H](Cc1ccccc1)NC(=O)OCc1ccccc1)C(=O)COC(=O)c1c(C(F)(F)F)cccc1C(F)(F)F`, the outcome was Active.

Consider `COc1ccc(C(=O)OCC(=O)[C@H](C)NC(=O)[C@H](Cc2ccccc2)NC(=O)OCc2ccccc2)cc1`, for which the result was Active.

Turning to `Cc1ccc(C(=O)OCC(=O)[C@H](C)NC(=O)[C@H](Cc2ccccc2)NC(=O)OCc2ccccc2)cc1`, the result was Active.

For the molecule `Cc1cccc(C)c1C(=O)OCC(=O)[C@H](C)NC(=O)[C@H](Cc1ccccc1)NC(=O)OCc1ccccc1`, the outcome was Active.

Regarding `Cc1cc(C)c(C(=O)OCC(=O)[C@H](CCCNC(=N)N)NC(=O)[C@H](Cc2ccccc2)NC(=O)OCc2ccccc2)c(C)c1`, the outcome was Active.

Consider `CC(=O)N[C@@H](Cc1ccc(O)cc1)C(=O)N[C@@H](Cc1ccccc1)C(=O)N[C@@H](CCCNC(=N)N)C(=O)COC(=O)c1c(C)cccc1C`, for which the result was inactive.

Regarding `N=C(N)NCCC[C@H](NC(=O)[C@H](Cc1ccccc1)NC(=O)OCc1ccccc1)C(=O)COC(=O)c1ccc([N+](=O)[O-])cc1`, the outcome was Active.

Regarding `Cc1ccc(C(=O)OCC(=O)[C@H](CCCNC(=N)N)NC(=O)[C@H](Cc2ccccc2)NC(=O)OCc2ccccc2)cc1`, the result was Active.

Take `C[C@H](NC(=O)[C@H](Cc1ccccc1)NC(=O)OCc1ccccc1)C(=O)COC(=O)c1ccccc1`: the result was Active.

With `Cc1cc(C)c(C(=O)OCC(=O)[C@H](C)NC(=O)[C@H](Cc2ccccc2)NC(=O)OCc2ccccc2)c(C)c1`, the outcome was Active.

Turning to `N=C(N)NCCC[C@H](NC(=O)[C@H](Cc1ccccc1)NC(=O)OCc1ccccc1)C(=O)COC(=O)c1ccccc1`, the outcome was Active.

For the molecule `Cc1cccc(C)c1C(=O)OCC(=O)[C@H](CCCNC(=N)N)NC(=O)[C@H](Cc1ccccc1)NC(=O)OCc1ccccc1`, the outcome was Active.

For `CC(C)(C)OC(=O)NCCCC[C@H](NC(=O)[C@H](Cc1ccccc1)NC(=O)OCc1ccccc1)C(=O)CBr`, the result was inactive.

In the case of `C[C@H](NC(=O)[C@H](Cc1ccccc1)NC(=O)OCc1ccccc1)C(=O)COC(=O)c1ccc([N+](=O)[O-])cc1`, the result was Active.
